Among the data in ChEMBL document CHEMBL1649328, “Assessment of pandemic and seasonal influenza A (H1N1) virus susceptibility to neuraminidase inhibitors in three enzyme activity inhibition assays” (Antimicrob Agents Chemother, 2010) are IC50 values, retold here.

Common to all, as to type: functional, organism-based
Test [1] deals with Influenza A virus. Description: Antiviral activity against influenza A (A/Washington/29/2009 (H1N1)) virus after 30 mins by MUNANA substrate based fluorometric assay. Conditions: 0.5 h. A digest of the protocol: (§1)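 Fluorometric NA inhibition with MUNANA (100 μM final). Titrated virus in NA-Star buffer (26 mM MES, 4 mM CaCl2, pH 6.0) was preincubated with ten half-log inhibitor dilutions (0.03–1,000 nM final) for 30 min at 37°C, then with substrate for 30 min at 37°C. The reaction was stopped with 0.1 M glycine in 25% ethanol, pH 10.7, and 4-methylumbelliferone was read at ex 365/em 450 nm. IC50 came from a Vmax·[1−x/(K+x)] fit, mean of ≥3 experiments.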

The subject of test [2] is Influenza A virus. Description: Antiviral activity against influenza A (A/Washington/10/2008 (H1N1)) virus after 16 to 18 hrs by fetuin substrate based colorimetric assay. A digest of the protocol:
(§2)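 Colorimetric NA inhibition with fetuin substrate. Virus was diluted in NA-Star buffer (26 mM MES, 4 mM CaCl2, pH 6.0) to give OD549 of 0.4–0.8 after 18 h. It was preincubated with ten half-log inhibitor dilutions (0.03–1,000 nM final) for 1 h at 37°C, then with fetuin (5.5 mg/ml final) for 16–18 h at 37°C. Released sialic acid was read at 549 nm after periodate/TBA reaction and butanol extraction. IC50 came from a Vmax·[1−x/(K+x)] fit, mean of ≥2 experiments.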

Test [3] relates to Influenza A virus. Description: Antiviral activity against influenza A (A/North Carolina/02/2009 (H1N1)) virus after 30 mins by NA-star substrate based chemiluminescent assay. Conditions: 0.5 h. A digest of the protocol: (§3)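 Titrated virus in NA-Star buffer (26 mM MES, 4 mM CaCl2, pH 6.0) was preincubated with ten half-log inhibitor dilutions (0.03–1,000 nM final) for 30 min at 37°C, then with substrate for 30 min at room temperature. Accelerator solution was added and luminescence read for 0.1 s. IC50 came from a Vmax·[1−x/(K+x)] fit, mean of ≥3 experiments.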

Test [4] concerns Influenza A virus. Put plainly: Antiviral activity against influenza A (A/Washington/29/2009 (H1N1)) virus after 30 mins by NA-star substrate based chemiluminescent assay. Particulars: 0.5 h. A digest of the protocol:
as §3

Test [5] has as its system Influenza A virus. Description: Antiviral activity against influenza A (A/Washington/10/2008 (H1N1)) virus after 30 mins by MUNANA substrate based fluorometric assay. Conditions: 0.5 h. A digest of the protocol:
as §1

The subject of test [6] is Influenza A virus. Description: Antiviral activity against influenza A (A/New York/18/2009 (H1N1)) virus after 16 to 18 hrs by fetuin substrate based colorimetric assay. A digest of the protocol:
as §2

Test [7] deals with Influenza A virus. Description: Antiviral activity against influenza A (A/Singapore/91/2009 (H1N1)) virus after 30 mins by MUNANA substrate based fluorometric assay. Conditions: 0.5 h. A digest of the protocol:
as §1

Test [8] has as its system Influenza A virus. Put plainly: Antiviral activity against influenza A (A/Singapore/91/2009 (H1N1)) virus after 30 mins by NA-star substrate based chemiluminescent assay. Conditions: 0.5 h. A digest of the protocol: as §3
The test system of test [9] is Influenza A virus. Description: Antiviral activity against influenza A (A/Washington/10/2008 (H1N1)) virus after 30 mins by NA-star substrate based chemiluminescent assay. Particulars: 0.5 h. A digest of the protocol: as §3
In test [10] the test system is Influenza A virus. Put plainly: Antiviral activity against influenza A (A/New York/18/2009 (H1N1)) virus after 30 mins by NA-star substrate based chemiluminescent assay. Particulars: 0.5 h. A digest of the protocol:
as §3

Test [11] has as its system Influenza A virus. Put plainly: Antiviral activity against influenza A (A/North Carolina/02/2009 (H1N1)) virus after 30 mins by MUNANA substrate based fluorometric assay. Conditions: 0.5 h. A digest of the protocol: as §1
Test [12] relates to Influenza A virus. Description: Antiviral activity against influenza A (A/North Carolina/02/2009 (H1N1)) virus after 16 to 18 hrs by fetuin substrate based colorimetric assay. A digest of the protocol: as §2
For test [13], the system named is Influenza A virus. Description: Antiviral activity against influenza A (A/Singapore/91/2009 (H1N1)) virus after 16 to 18 hrs by fetuin substrate based colorimetric assay. A digest of the protocol: as §2
The test system of test [14] is Influenza A virus. Description: Antiviral activity against influenza A (A/Washington/29/2009 (H1N1)) virus after 16 to 18 hrs by fetuin substrate based colorimetric assay. A digest of the protocol:
as §2

Test [15] relates to Influenza A virus. Put plainly: Antiviral activity against influenza A (A/New York/18/2009 (H1N1)) virus after 30 mins by MUNANA substrate based fluorometric assay. Conditions: 0.5 h. A digest of the protocol:
as §1

Each structure is given as a SMILES string.

As to `CCC(CC)[C@H](NC(C)=O)[C@@H]1[C@H](O)[C@@H](C(=O)O)C[C@H]1NC(=N)N` [PERAMIVIR ANHYDROUS], the IC50 (as a rule, the point on the concentration scale where inhibition reaches its midpoint) in test [1] turned out to be 0.2 nM; in test [2] it was 0.75 nM; in test [3], 0.08 nM; in [4] it was 0.14 nM; in test [5], 0.18 nM; in [6], 0.41 nM. Also, the IC50 in [7] amounted to 0.14 nM; in test [8], 0.11 nM; in test [9], 0.11 nM; in [10], 0.12 nM; in test [11], 0.19 nM; in test [12] it was 0.7 nM. In addition, the half-maximal inhibitory concentration (IC50) in test [13] is 0.55 nM; in test [14], 0.49 nM; in test [15], 0.32 nM.
On to `CO[C@@H]([C@@H]1OC(C(=O)O)=C[C@H](NC(=N)N)[C@H]1NC(C)=O)[C@H](O)CO` [LANINAMIVIR], for which the IC50 in test [1] came out at 0.74 nM; in [2] it was 0.79 nM; in test [4], 0.49 nM; in [5], 0.53 nM; in test [6], 0.74 nM; in test [7] it was 0.51 nM. In addition, the 50% inhibitory concentration (IC50) in test [8] worked out at 0.3 nM; in test [9], 0.14 nM; in test [10], 0.49 nM; in test [11], 0.61 nM; in test [12], 0.86 nM; in test [13], 0.9 nM. Further, the half-maximal inhibitory concentration (IC50) in [14] turned out to be 1.57 nM; in test [15] it was 0.96 nM.
Turning to `C/C=C\[C@@H]1C[C@H](C(=O)O)N[C@H]1[C@@H](NC(C)=O)[C@](C)(CCC)OC`, the IC50 in test [1] came out at 0.53 nM; in [2], 1.03 nM; in [3] it was 0.18 nM; in [4], 0.35 nM; in test [5] it was 0.51 nM; in test [6], 0.9 nM. For the same compound, the 50% inhibitory concentration (IC50) in test [7] is 0.46 nM; in [8], 0.27 nM; in [9] it was 0.16 nM; in test [10], 0.43 nM; in [11], 0.51 nM; in test [12], 0.75 nM. Besides, the half-maximal inhibitory concentration (IC50) in test [13] is 1.4 nM; in test [14], 1.31 nM; in [15] it was 0.74 nM.
